Assay results pooled from the literature.

SMILES | target or system | test | system | setting | quantity | result
CC1CCN(CCCN2/C(=C/c3cc[n+](C)c4ccccc34)Sc3ccccc32)CC1.[I-] | Enterobacter cloacae | microbial growth, broth dilution | ATCCBAA1143 | – | MIC | > 64 µg/mL
Nc1cc(Cl)c(Cl)cc1N | ME-180 | cell growth or viability | – | 72 h | IC50 | 100 µM
CN1C[C@H](C(=O)N[C@]2(C)O[C@@]3(O)[C@@H]4CCCN4C(=O)[C@H](Cc4ccccc4)N3C2=O)C=C2c3cccc4[nH]cc(c34)C[C@H]21 | NCI-H1299 | cell growth or viability, MTT | – | 72 h | EC50 | ~25 µM
CCCCCOc1ccc(-c2cc(-c3ccc(C(=O)N[C@H]4C[C@@H](O)[C@@H](O)NC(=O)[C@@H]5[C@@H](O)[C@@H](C)CN5C(=O)[C@H]([C@H](O)CC(N)=O)NC(=O)[C@H]([C@H](O)[C@@H](O)c5ccc(O)c(OS(=O)(=O)O)c5)NC(=O)[C@@H]5C[C@@H](O)CN5C(=O)[C@H]([C@@H](C)O)NC4=O)cc3)no2)cc1 | Candida dubliniensis | biofilm formation | – | 16 µg/mL | inhibition | 42%
Nc1cc(Br)c(Br)cc1N | ME-180 | cell growth or viability | – | 72 h | IC50 | 75 µM
CO[C@H]1/C=C/O[C@@]2(C)Oc3c(C)c(O)c4c(O)c(c(/C=N/N5CCN(C)CC5)c(O)c4c3C2=O)NC(=O)/C(C)=C\C=C\[C@H](C)[C@H](O)[C@@H](C)[C@@H](O)[C@@H](C)[C@H](OC(C)=O)[C@@H]1C | Vero | cell growth or viability | – | 18 h | IC50 | 120 µg/mL
COc1cccc(Oc2ccccc2NC(=O)CNC(=O)c2cccc3ccccc23)c1 | HL-60 | cell growth or viability | – | 48 h | GI50 | 0.0813 µM
CN[C@H](CC(C)C)C(=O)N[C@H]1C(=O)N[C@@H](CC(N)=O)C(=O)N[C@H]2C(=O)N[C@H]3C(=O)N[C@H](C(=O)N[C@H](C(=O)O)c4cc(O)cc(O)c4-c4cc3ccc4O)[C@H](O)c3ccc(c(Cl)c3)Oc3cc2cc(c3O[C@@H]2O[C@H](CO)[C@@H](O)[C@H](O)[C@H]2O[C@H]2C[C@](C)(N)[C@H](O)[C@H](C)O2)Oc2ccc(cc2Cl)[C@H]1O | Enterobacter cloacae | microbial growth, broth dilution | ATCCBAA1143 | – | MIC | > 64 µg/mL
